In ChEMBL document CHEMBL4152290, “1H-Benzo[d]imidazoles and 3,4-dihydroquinazolin-4-ones: Design, synthesis and antitubercular activity” (Eur J Med Chem, 2018) one finds MIC data, which are given here for 33 molecules.

The assay has as its system Mycobacterium tuberculosis. In words: Antitubercular activity against Mycobacterium tuberculosis H37Rv ATCC 27294 after 7 days by resazurin dye based assay. To be noted: H37Rv ATCC 27294, 168 h. The class given is functional. The essentials: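 Resazurin microtiter MIC in 7H9 with 10% ADC. Two-fold dilutions from 1 mg/mL DMSO stocks span 25.0–0.05, 10.0–0.02 or 0.02–0.0004 µg/mL, with 2.5% DMSO final. Inoculum is bead-declumped culture grown in 7H9/10% OADC/0.05% Tween 80, diluted to OD600 0.006. Plates run 7 days at 37 °C, then 0.01% resazurin for 48 h. MIC is the lowest concentration preventing the blue-to-pink change. Three independent tests.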
(The colour change of resazurin is a common sign of viable cells or microbes.)

Each structure is given as a SMILES string. Converted amounts (≈) assume the structure as drawn.

Broadly, the MIC is the lowest concentration found to suppress growth. The low end stands for a more susceptible organism, the high end for a less susceptible organism. On to `O=C(CSc1nc2ccccc2[nH]1)Nc1ccc2c(c1)CCC2`, for which the MIC is above 29.6 µM.

Turning to `O=C(CSc1nc2ccccc2[nH]1)NCc1ccccc1`, the MIC is above 33.6 µM.

`O=C(CSc1nc(O)c2ccccc2n1)N1CCCCC1` yielded an MIC above 33 µM.

`O=C(CSc1nc(O)c2ccccc2n1)Nc1ccc(Br)cc1`: the MIC is above 25.6 µM.

As to `CC1CCCCC1NC(=O)CSc1nc2ccccc2[nH]1` (stereo not drawn), the minimal inhibitory concentration (MIC) was above 33 µM.

For the molecule `O=C(CSc1nc(O)c2ccccc2n1)Nc1ccc([N+](=O)[O-])cc1`, the MIC was above 28.1 µM.

On to `O=C(CSc1nc2ccccc2c(=O)[nH]1)NC1CCCC1`, for which the MIC turned out to be 2.07 µM (≈ 0.628 µg/mL).

Turning to `CN(C(=O)CSc1nc2ccccc2c(=O)[nH]1)C1CCCCC1`, the minimal inhibitory concentration (MIC) was above 75.4 µM.

As to `CCCCCc1ccc(NC(=O)CSc2nc3ccccc3c(=O)[nH]2)cc1`, the lowest concentration to inhibit growth (MIC) was 26.2 µM (≈ 10 µg/mL).

`C[C@H]1CC[C@H](NC(=O)CSc2nc3ccccc3[nH]2)CC1` registered a minimum inhibitory concentration (MIC) of 16.5 µM (≈ 5.01 µg/mL).

As for `C[C@@H](NC(=O)CSc1nc2ccccc2c(=O)[nH]1)C1CCCCC1`, the minimal inhibitory concentration (MIC) is above 28.9 µM.

Turning to `Cc1ccc(NC(=O)CSc2nc3ccccc3c(=O)[nH]2)cc1`, the MIC is above 30.7 µM.

`CCCCCc1ccc(NC(=O)CSc2nc3ccccc3[nH]2)cc1` registered an MIC above 70.7 µM.

Consider `CC1CCCC(NC(=O)CSc2nc3ccccc3[nH]2)C1` (stereo not drawn), for which the MIC is above 33 µM.

Take `O=C(CSc1nc2ccccc2[nH]1)NCC1CCCCC1`: 82.4 µM (≈ 25 µg/mL) was the least that counted as inhibitory (MIC).

As for `O=C(CSc1nc2ccccc2c(=O)[nH]1)NCc1ccccc1`, 4.8 µM (≈ 1.56 µg/mL) was the least that counted as inhibitory (MIC).

Regarding `CCCc1ccc(NC(=O)CSc2nc3ccccc3c(=O)[nH]2)cc1`, the MIC is above 28.3 µM.

`O=C(CSc1nc2ccccc2c(=O)[nH]1)N[C@@H]1CCc2ccccc2C1` registered an MIC of 17.1 µM (≈ 6.25 µg/mL).

Consider `C[C@H](NC(=O)CSc1nc2ccccc2[nH]1)C1CCCCC1`, for which the MIC is above 31.5 µM.

The molecule `O=C(CSc1nc2ccccc2c(=O)[nH]1)Nc1ccc2ccccc2c1` showed an MIC above 27.7 µM.

In the case of `C[C@H](NC(=O)CSc1nc2ccccc2c(=O)[nH]1)C1CCCCC1`, the MIC was above 28.9 µM.

As for `O=C(CSc1nc2ccccc2c(=O)[nH]1)Nc1ccc(I)cc1`, the MIC is above 22.9 µM.

Regarding `O=C(CSc1nc2ccccc2c(=O)[nH]1)Nc1ccc(F)cc1`, the MIC is above 30.4 µM.

As for `O=C(CSc1nc2ccccc2[nH]1)Nc1ccc2ccccc2c1`, the MIC is above 75 µM.

On to `COc1ccccc1NC(=O)CSc1nc2ccccc2[nH]1`, for which the minimal inhibitory concentration (MIC) is above 31.9 µM.

As for `COc1ccc(NC(=O)CSc2nc3ccccc3c(=O)[nH]2)cc1`, the minimal inhibitory concentration (MIC) is above 29.3 µM.

For `CCCCCCCc1ccc(NC(=O)CSc2nc3ccccc3[nH]2)cc1`, the MIC was above 65.5 µM.

Molecule `O=C(CSc1nc2ccccc2[nH]1)NC1CCCCC1` came in with an MIC above 31.3 µM.

Molecule `CC1CCC(NC(=O)CSc2nc3ccccc3[nH]2)CC1` (stereo not drawn) had an MIC of 41.2 µM (≈ 12.5 µg/mL). That is a double-digit micromolar value.

As for `O=C(CSc1nc2ccccc2c(=O)[nH]1)N[C@H]1CCc2ccccc2C1`, the minimum inhibitory concentration (MIC) is above 27.4 µM.

`O=C(CSc1nc2ccccc2c(=O)[nH]1)Nc1ccccc1`: the MIC was above 32.1 µM.

With `O=C(CSc1nc2ccccc2c(=O)[nH]1)Nc1ccc(Cl)cc1`, the minimum inhibitory concentration (MIC) was 28.9 µM (≈ 9.99 µg/mL).

Molecule `NNC(=O)c1ccncc1` [ISONIAZID] returned an MIC of 2.9 µM (≈ 0.398 µg/mL). This MIC is about 10-fold lower than that of the molecule before.
